From ChEMBL document CHEMBL2040809, “Synthesis and biological activity evaluation of cytidine-5'-deoxy-5-fluoro-N-[(alkoxy/aryloxy)] carbonyl-cyclic 2',3'-carbonates” (Eur J Med Chem, 2012)
Values after ≈ are worked out from the molar mass of the structure shown.

Key:
Salmonella typhimurium [1] = assay: Mutagenic activity in Salmonella typhimurium TA1535 at 0.312 to 5 mg/plate measured after incubation of upside down for 48 hrs in absence of liver S9 mixture; type: toxicity, organism-based; conditions: salmonella enterica subsp. enterica serovar typhimurium
Procedure, shortened: (§1)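 Plate incorporation trial (Trial I) with histidine-dependent auxotrophs. Revertant colonies are counted against the concurrent vehicle control. Each dose and each control, including negative, vehicle and positive reference mutagens, run in triplicate plates.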

Salmonella typhimurium [2] = assay: Mutagenic activity in Salmonella typhimurium TA1535 at 0.312 to 5 mg/plate preincubated for 20 mins before addition in absence of liver S9 mixture; type: toxicity, organism-based; conditions: salmonella enterica subsp. enterica serovar typhimurium
Procedure, shortened: (§2)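 Pre-incubation trial (Trial II) with histidine-dependent auxotrophs. Test solution is pre-incubated with bacterial suspension and S9 mix (10% v/v) or substitution buffer before plating on selective agar. Revertant colonies are counted against the concurrent vehicle control. Triplicate plates per dose and per control (negative, vehicle, positive reference mutagens).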

Salmonella typhimurium [3] = assay: Mutagenic activity in Salmonella typhimurium TA100 at 0.312 to 5 mg/plate preincubated for 20 mins before addition in absence of liver S9 mixture; type: toxicity, organism-based; conditions: salmonella enterica subsp. enterica serovar typhimurium; procedure, shortened: as §2
Salmonella typhimurium [4] = assay: Mutagenic activity in Salmonella typhimurium TA98 at 0.312 to 5 mg/plate preincubated for 20 mins before addition in absence of liver S9 mixture; type: toxicity, organism-based; conditions: salmonella enterica subsp. enterica serovar typhimurium; procedure, shortened: as §2
Salmonella typhimurium [5] = assay: Mutagenic activity in Salmonella typhimurium TA1537 at 0.312 to 5 mg/plate preincubated for 20 mins before addition in absence of liver S9 mixture; type: toxicity, organism-based; conditions: salmonella enterica subsp. enterica serovar typhimurium; procedure, shortened: as §2
Salmonella typhimurium [6] = assay: Mutagenic activity in Salmonella typhimurium TA102 at 0.312 to 5 mg/plate measured after incubation of upside down for 48 hrs in absence of liver S9 mixture; type: toxicity, organism-based; conditions: salmonella enterica subsp. enterica serovar typhimurium; procedure, shortened: as §1
Salmonella typhimurium [7] = assay: Mutagenic activity in Salmonella typhimurium TA1537 at 0.312 to 5 mg/plate preincubated for 20 mins before addition in presence of liver S9 mixture; type: toxicity, organism-based; conditions: salmonella enterica subsp. enterica serovar typhimurium; procedure, shortened: as §2
MCF7 = assay: Cytotoxicity against human MCF7 cells after 3 days MTT assay; type: functional, cell-based; conditions: MCF7, 72 h
Procedure, shortened: (§3)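 Cells held as monolayers in DMEM with 10% supplement. Seeded in 96-well plates on day 0 at densities set by doubling time: 1 × 10⁴/mL for HeLa and NCI-69, 2 × 10⁴/mL for MCF-7, 3 × 10⁴/mL for PZ-HPV-7. Five dilutions (10⁻⁸–5 × 10⁻⁶ mol/l), freshly prepared, added for 72 h. Growth read by MTT (succinate dehydrogenase activity); IC50 derived.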

Salmonella typhimurium [8] = assay: Mutagenic activity in Salmonella typhimurium TA98 at 0.312 to 5 mg/plate measured after incubation of upside down for 48 hrs in presence of liver S9 mixture; type: toxicity, organism-based; conditions: salmonella enterica subsp. enterica serovar typhimurium, s9, 48 h; procedure, shortened: as §1
Salmonella typhimurium [9] = assay: Mutagenic activity in Salmonella typhimurium TA1535 at 0.312 to 5 mg/plate measured after incubation of upside down for 48 hrs in presence of liver S9 mixture; type: toxicity, organism-based; conditions: salmonella enterica subsp. enterica serovar typhimurium, s9, 48 h; procedure, shortened: as §1
Salmonella typhimurium [10] = assay: Mutagenic activity in Salmonella typhimurium TA98 at 0.312 to 5 mg/plate measured after incubation of upside down for 48 hrs in absence of liver S9 mixture; type: toxicity, organism-based; conditions: salmonella enterica subsp. enterica serovar typhimurium; procedure, shortened: as §1
[11] = Cytotoxicity against human PZ-HPV-7 cells after 3 days MTT assay; type: functional, cell-based; conditions: 72 h; procedure, shortened: as §3
Salmonella typhimurium [12] = assay: Mutagenic activity in Salmonella typhimurium TA100 at 0.312 to 5 mg/plate measured after incubation of upside down for 48 hrs in absence of liver S9 mixture; type: toxicity, organism-based; conditions: salmonella enterica subsp. enterica serovar typhimurium; procedure, shortened: as §1
Salmonella typhimurium [13] = assay: Mutagenic activity in Salmonella typhimurium TA98 at 0.312 to 5 mg/plate preincubated for 20 mins before addition in presence of liver S9 mixture; type: toxicity, organism-based; conditions: salmonella enterica subsp. enterica serovar typhimurium; procedure, shortened: as §2
Salmonella typhimurium [14] = assay: Mutagenic activity in Salmonella typhimurium TA1537 at 0.312 to 5 mg/plate measured after incubation of upside down for 48 hrs in presence of liver S9 mixture; type: toxicity, organism-based; conditions: salmonella enterica subsp. enterica serovar typhimurium, s9, 48 h; procedure, shortened: as §1
Salmonella typhimurium [15] = assay: Mutagenic activity in Salmonella typhimurium TA102 at 0.312 to 5 mg/plate preincubated for 20 mins before addition in presence of liver S9 mixture; type: toxicity, organism-based; conditions: salmonella enterica subsp. enterica serovar typhimurium; procedure, shortened: as §2
L1210 [16] = assay: Antitumor activity against mouse L1210 cells xenografted in BDF-1 mouse assessed as increase in mean survival time at 1.5 mmol/kg, po qd for 2 weeks; type: functional
Procedure, shortened: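 Male BDF-1 mice inoculated intraperitoneally on day 0 with L1210 leukemia cells (1 × 10⁶/mL). Cells were kept in RPMI 1640 with 10% fetal bovine serum at 37 °C, 5% CO₂, subcultured once or twice weekly, and resuspended in PBS. Compounds were given orally, with maximum doses set from acute toxicity. Read-out was mean survival time versus untreated control.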

Salmonella typhimurium [17] = assay: Mutagenic activity in Salmonella typhimurium TA102 at 0.312 to 5 mg/plate preincubated for 20 mins before addition in absence of liver S9 mixture; type: toxicity, organism-based; conditions: salmonella enterica subsp. enterica serovar typhimurium; procedure, shortened: as §2
HeLa = assay: Cytotoxicity against human HeLa cells after 3 days MTT assay; type: functional, cell-based; conditions: 72 h; procedure, shortened: as §3
NCI-H69 = assay: Cytotoxicity against human NCI-H69 cells after 3 days MTT assay; type: functional, cell-based; conditions: NCI-H69, 72 h; procedure, shortened: as §3
Salmonella typhimurium [18] = assay: Mutagenic activity in Salmonella typhimurium TA100 at 0.312 to 5 mg/plate preincubated for 20 mins before addition in presence of liver S9 mixture; type: toxicity, organism-based; conditions: salmonella enterica subsp. enterica serovar typhimurium; procedure, shortened: as §2
Salmonella typhimurium [19] = assay: Mutagenic activity in Salmonella typhimurium TA1535 at 0.312 to 5 mg/plate preincubated for 20 mins before addition in presence of liver S9 mixture; type: toxicity, organism-based; conditions: salmonella enterica subsp. enterica serovar typhimurium; procedure, shortened: as §2
Salmonella typhimurium [20] = assay: Mutagenic activity in Salmonella typhimurium TA100 at 0.312 to 5 mg/plate measured after incubation of upside down for 48 hrs in presence of liver S9 mixture; type: toxicity, organism-based; conditions: salmonella enterica subsp. enterica serovar typhimurium, s9, 48 h; procedure, shortened: as §1
Salmonella typhimurium [21] = assay: Mutagenic activity in Salmonella typhimurium TA1537 at 0.312 to 5 mg/plate measured after incubation of upside down for 48 hrs in absence of liver S9 mixture; type: toxicity, organism-based; conditions: salmonella enterica subsp. enterica serovar typhimurium; procedure, shortened: as §1
Salmonella typhimurium [22] = assay: Mutagenic activity in Salmonella typhimurium TA102 at 0.312 to 5 mg/plate measured after incubation of upside down for 48 hrs in presence of liver S9 mixture; type: toxicity, organism-based; conditions: salmonella enterica subsp. enterica serovar typhimurium, s9, 48 h; procedure, shortened: as §1
L1210 [23] = assay: Antitumor activity against mouse L1210 cells xenografted in BDF-1 mouse assessed as increase in mean survival time at 0.080 mmol/kg, po administered 5 days in a week for 3 weeks
L1210 [24] = assay: Antitumor activity against mouse L1210 cells xenografted in BDF-1 mouse assessed as increase in mean survival time at 0.16 mmol/kg, po administered 5 days in a week for 3 weeks

SMILES	Activity (Salmonella typhimurium [1])	Activity (Salmonella typhimurium [2])	Activity (Salmonella typhimurium [3])	Activity (Salmonella typhimurium [4])	Activity (Salmonella typhimurium [5])	Activity (Salmonella typhimurium [6])	Activity (Salmonella typhimurium [7])	IC50 (MCF7) [µg/mL]	Activity (Salmonella typhimurium [8])	Activity (Salmonella typhimurium [9])	Activity (Salmonella typhimurium [10])	IC50 [11] [µg/mL]	Activity (Salmonella typhimurium [12])	Activity (Salmonella typhimurium [13])	Activity (Salmonella typhimurium [14])	Activity (Salmonella typhimurium [15])	MST (L1210 [16]) [days]	Activity (Salmonella typhimurium [17])	IC50 (HeLa) [µg/mL]	IC50 (NCI-H69) [µg/mL]	further results
CCCCCOC(=O)Nc1nc(=O)n([C@@H]2O[C@H](C)[C@H]3OC(=O)O[C@H]32)cc1F	Non-toxic	Non-toxic	Non-toxic	Non-toxic	Non-toxic	Non-toxic	Non-toxic	80 (≈ 208 µM)	Non-toxic	Non-toxic	Non-toxic	140 (≈ 363 µM)	Non-toxic	Non-toxic	Non-toxic	Non-toxic	17.3	Non-toxic	0.08 (≈ 0.208 µM)	180 (≈ 467 µM)	Activity (Salmonella typhimurium [18]): Non-toxic; Activity (Salmonella typhimurium [19]): Non-toxic; Activity (Salmonella typhimurium [20]): Non-toxic; Activity (Salmonella typhimurium [21]): Non-toxic; Activity (Salmonella typhimurium [22]): Non-toxic
CCCCCOC(=O)Nc1nc(=O)n([C@@H]2O[C@H](C)[C@@H](O)[C@H]2O)cc1F [CAPECITABINE]	Non-toxic	Non-toxic	Non-toxic	Non-toxic	Non-toxic	Non-toxic	Non-toxic	710 (≈ 1980 µM)	Non-toxic	Non-toxic	Non-toxic	160 (≈ 445 µM)	Non-toxic	Non-toxic	Non-toxic	Non-toxic	12.8	Non-toxic	0.05 (≈ 0.139 µM)	300 (≈ 835 µM)	MST (L1210 [23]): 20.3 days; MST (L1210 [24]): 19.6 days; Activity (Salmonella typhimurium [18]): Non-toxic; Activity (Salmonella typhimurium [19]): Non-toxic; Activity (Salmonella typhimurium [20]): Non-toxic; Activity (Salmonella typhimurium [21]): Non-toxic; Activity (Salmonella typhimurium [22]): Non-toxic
